Data from ChEMBL document CHEMBL4400539, “Discovery of a Novel Chemotype of Histone Lysine Methyltransferase EHMT1/2 (GLP/G9a) Inhibitors: Rational Design, Synthesis, Biological Evaluation, and Co-crystal Structure” (J Med Chem, 2019).
pIC50: −log10 of the molar value. Calls of active or inactive are those of the source. The rule behind the calls is not given here.

Experiments:
[1] = target: T1, Histone-lysine N-methyltransferase EHMT2 (Homo sapiens, UniProt Q96KQ7); assay: Inhibition of recombinant human G9a using biotinylated-Histone H3 peptide (1 to 21 residues) after 30 mins in presence of SAM by AlphaLISA assay
T1 sequence (Q96KQ7 whole entry): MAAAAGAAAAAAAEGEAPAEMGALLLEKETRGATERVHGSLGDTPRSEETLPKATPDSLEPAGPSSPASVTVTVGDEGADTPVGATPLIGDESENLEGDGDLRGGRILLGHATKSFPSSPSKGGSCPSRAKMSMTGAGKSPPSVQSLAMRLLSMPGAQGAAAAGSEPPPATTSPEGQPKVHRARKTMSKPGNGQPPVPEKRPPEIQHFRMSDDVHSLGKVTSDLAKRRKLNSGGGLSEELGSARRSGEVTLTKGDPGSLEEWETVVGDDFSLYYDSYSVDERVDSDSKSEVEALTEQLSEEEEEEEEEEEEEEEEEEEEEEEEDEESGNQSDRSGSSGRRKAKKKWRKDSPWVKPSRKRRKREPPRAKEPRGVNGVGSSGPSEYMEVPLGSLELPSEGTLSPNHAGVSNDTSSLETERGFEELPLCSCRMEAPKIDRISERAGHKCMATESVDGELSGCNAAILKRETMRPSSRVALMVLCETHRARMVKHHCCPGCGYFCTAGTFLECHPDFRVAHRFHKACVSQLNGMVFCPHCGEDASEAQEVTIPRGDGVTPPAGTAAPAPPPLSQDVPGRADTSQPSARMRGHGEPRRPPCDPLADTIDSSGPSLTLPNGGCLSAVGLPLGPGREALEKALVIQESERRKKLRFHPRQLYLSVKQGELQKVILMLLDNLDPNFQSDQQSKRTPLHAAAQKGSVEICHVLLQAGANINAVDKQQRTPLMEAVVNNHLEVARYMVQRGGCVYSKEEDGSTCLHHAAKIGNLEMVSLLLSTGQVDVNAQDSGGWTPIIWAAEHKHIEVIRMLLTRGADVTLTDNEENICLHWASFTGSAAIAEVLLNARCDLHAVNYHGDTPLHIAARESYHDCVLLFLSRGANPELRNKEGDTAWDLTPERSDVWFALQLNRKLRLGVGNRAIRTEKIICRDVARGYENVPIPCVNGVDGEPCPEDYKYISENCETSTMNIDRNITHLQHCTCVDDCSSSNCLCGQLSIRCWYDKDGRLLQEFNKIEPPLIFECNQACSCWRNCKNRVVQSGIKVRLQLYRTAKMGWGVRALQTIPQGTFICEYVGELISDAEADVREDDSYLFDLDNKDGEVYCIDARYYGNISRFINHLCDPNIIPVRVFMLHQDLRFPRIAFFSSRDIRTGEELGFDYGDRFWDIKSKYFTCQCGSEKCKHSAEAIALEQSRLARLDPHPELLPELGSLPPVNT

[2] = target: T2, Lysine-specific demethylase 4A (Homo sapiens) (UniProt O75164); assay: Inhibition of recombinant human JMJD2A at 10 to 25 uM using biotinylated-Histone H3 peptide (1 to 21 residues) as substrate preincubated for 30 mins followed by substrate addition and measured after 60 mins in presence of SAM by AlphaLISA assay relative to control
T2 sequence (whole entry): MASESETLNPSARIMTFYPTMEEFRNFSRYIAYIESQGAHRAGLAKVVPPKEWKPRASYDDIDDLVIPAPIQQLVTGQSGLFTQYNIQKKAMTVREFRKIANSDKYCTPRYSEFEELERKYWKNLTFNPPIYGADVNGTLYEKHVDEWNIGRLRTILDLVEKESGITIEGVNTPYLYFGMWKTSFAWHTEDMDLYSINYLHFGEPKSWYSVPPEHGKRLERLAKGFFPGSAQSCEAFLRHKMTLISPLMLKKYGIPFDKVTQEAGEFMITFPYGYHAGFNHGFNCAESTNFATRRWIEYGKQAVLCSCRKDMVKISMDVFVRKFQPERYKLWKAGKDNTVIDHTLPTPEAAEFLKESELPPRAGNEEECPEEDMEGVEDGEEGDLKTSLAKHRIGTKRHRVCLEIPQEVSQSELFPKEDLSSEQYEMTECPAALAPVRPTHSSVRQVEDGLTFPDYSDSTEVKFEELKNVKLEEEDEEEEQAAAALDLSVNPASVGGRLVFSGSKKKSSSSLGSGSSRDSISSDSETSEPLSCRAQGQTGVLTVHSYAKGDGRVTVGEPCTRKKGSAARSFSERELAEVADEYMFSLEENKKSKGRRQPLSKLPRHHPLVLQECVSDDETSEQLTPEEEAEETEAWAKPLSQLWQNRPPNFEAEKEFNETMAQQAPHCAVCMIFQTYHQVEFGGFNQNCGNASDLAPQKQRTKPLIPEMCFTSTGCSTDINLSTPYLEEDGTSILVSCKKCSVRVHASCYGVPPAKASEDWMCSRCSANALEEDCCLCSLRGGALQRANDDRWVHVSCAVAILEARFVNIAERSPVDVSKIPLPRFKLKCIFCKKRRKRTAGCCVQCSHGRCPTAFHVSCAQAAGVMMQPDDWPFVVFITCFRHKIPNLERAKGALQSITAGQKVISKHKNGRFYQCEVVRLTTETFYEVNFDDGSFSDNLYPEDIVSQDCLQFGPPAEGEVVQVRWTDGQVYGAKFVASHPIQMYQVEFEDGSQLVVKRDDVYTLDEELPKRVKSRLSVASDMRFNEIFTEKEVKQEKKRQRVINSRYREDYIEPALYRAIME

[3] = target: Histone acetyltransferase p300 (Homo sapiens) (UniProt Q09472); assay: Inhibition of recombinant human P300 at 10 to 25 uM using biotinylated-Histone H4 peptide (1 to 21 residues) as substrate preincubated for 30 mins followed by substrate addition and measured after 60 mins in presence of SAM by AlphaLISA assay relative to control
Chain of Histone acetyltransferase p300 (Homo sapiens) (Q09472 whole entry, the tested form may be a part): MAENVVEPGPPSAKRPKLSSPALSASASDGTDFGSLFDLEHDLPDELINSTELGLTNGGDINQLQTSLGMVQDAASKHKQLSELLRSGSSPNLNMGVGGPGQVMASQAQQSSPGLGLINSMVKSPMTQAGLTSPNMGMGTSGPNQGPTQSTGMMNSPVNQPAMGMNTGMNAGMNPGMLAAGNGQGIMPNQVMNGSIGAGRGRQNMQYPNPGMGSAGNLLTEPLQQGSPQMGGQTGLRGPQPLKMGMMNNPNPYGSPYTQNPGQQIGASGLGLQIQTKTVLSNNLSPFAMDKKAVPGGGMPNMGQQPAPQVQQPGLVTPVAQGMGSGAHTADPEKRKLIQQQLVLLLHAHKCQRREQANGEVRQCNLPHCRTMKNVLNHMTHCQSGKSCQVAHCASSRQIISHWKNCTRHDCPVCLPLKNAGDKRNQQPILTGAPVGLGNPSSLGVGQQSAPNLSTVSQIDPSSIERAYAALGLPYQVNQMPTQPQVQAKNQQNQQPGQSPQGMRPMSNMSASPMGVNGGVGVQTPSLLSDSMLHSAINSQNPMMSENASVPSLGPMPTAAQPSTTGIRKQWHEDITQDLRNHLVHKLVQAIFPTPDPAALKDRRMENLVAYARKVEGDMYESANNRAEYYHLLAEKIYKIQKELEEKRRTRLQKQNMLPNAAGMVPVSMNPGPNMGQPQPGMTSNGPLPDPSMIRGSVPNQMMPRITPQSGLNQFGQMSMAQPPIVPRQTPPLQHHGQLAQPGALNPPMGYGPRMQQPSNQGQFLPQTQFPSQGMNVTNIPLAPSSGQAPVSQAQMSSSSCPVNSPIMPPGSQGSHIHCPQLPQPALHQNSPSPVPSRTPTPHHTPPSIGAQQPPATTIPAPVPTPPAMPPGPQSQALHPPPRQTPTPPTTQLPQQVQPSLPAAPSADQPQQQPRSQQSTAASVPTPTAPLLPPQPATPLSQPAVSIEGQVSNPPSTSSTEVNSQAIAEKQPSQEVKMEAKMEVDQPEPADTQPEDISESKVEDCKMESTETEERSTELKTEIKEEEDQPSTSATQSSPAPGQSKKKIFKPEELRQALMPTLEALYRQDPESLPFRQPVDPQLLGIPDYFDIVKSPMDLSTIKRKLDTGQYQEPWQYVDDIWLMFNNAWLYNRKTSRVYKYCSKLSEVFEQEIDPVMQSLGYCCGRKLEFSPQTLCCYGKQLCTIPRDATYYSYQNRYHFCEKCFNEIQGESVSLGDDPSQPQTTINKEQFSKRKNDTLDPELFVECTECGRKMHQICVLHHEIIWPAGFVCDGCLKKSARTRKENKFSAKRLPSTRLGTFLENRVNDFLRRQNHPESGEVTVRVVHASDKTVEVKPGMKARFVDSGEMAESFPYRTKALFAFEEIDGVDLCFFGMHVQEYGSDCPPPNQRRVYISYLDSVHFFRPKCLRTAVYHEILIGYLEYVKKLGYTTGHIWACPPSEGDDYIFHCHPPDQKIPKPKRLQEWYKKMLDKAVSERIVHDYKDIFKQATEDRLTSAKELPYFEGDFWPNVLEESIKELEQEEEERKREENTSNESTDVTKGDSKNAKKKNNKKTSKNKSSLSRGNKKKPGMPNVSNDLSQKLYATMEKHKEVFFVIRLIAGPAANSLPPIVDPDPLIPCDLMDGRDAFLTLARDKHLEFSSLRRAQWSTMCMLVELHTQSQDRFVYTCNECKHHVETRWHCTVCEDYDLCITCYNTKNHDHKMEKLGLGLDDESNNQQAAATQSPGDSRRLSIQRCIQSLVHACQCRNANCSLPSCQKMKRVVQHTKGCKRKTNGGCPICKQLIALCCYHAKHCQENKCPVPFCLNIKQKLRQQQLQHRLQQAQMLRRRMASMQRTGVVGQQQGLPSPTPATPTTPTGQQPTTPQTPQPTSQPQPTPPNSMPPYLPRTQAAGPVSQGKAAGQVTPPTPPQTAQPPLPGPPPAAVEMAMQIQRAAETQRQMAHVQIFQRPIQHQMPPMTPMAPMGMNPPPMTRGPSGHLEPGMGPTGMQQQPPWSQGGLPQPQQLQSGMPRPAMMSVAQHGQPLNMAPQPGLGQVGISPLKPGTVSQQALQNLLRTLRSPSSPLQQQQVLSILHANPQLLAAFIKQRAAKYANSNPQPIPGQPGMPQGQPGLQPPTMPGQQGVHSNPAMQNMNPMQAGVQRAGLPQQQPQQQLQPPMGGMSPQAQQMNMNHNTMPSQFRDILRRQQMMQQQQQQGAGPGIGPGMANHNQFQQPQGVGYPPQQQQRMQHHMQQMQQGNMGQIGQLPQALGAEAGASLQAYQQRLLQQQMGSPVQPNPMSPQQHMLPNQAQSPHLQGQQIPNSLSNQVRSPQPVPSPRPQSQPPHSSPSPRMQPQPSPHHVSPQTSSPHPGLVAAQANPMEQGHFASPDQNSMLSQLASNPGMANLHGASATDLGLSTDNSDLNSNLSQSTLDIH

[4] = Chemical stability of the compound in PBS buffer after 72 hrs by HPLC analysis; type: physicochemical
In short: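 Stability checked by HPLC after exposure to PBS over 72 h.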

MCF7 = assay: Cytotoxicity against human MCF7 cells assessed as reduction in cell viability at 0.05 to 50 uM after 48 to 72 hrs by MTT assay; type: cell-based; conditions: mcf7, 50 µM
In short: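 MCF-7, MDA-MB-231 and U-343 cells exposed 24, 48 and 72 h to 0.05, 0.5, 5 and 50 μM compound; viability by MTT reduction to formazan versus vehicle; mean ± SD of at least three independent experiments.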

[5] = target: T3, Histone-lysine N-methyltransferase EHMT2 (Homo sapiens) (UniProt Q96KQ7)
T3 sequence (whole entry): T1 sequence (Q96KQ7 whole entry)

Question: With `COc1cc2c(cc1OCCCN1CCCC1)N=C(C1CCCCC1)CN=C2NC1CCN(C(C)C)CC1` as the compound, how does the pIC50 [1] read?
Answer: 7.64

Question: And the inhibition [2]?
Answer: inactive

Question: And the inhibition [3]?
Answer: inactive

Question: And the Stability [4]?
Answer: Stable

Question: What about the Activity (MCF7) of the same compound?
Answer: Toxic

Question: And the Kdiss [5]?
Answer: 0.0351
